Results: ChEMBL document CHEMBL4049394, “Desing and synthesis of potent anti-Trypanosoma cruzi agents new thiazoles derivatives which induce apoptotic parasite death” (Eur J Med Chem, 2017)

Tests used:
[1] = tested on: Trypanosoma cruzi; assay: Antitrypanosomal activity against bloodstream trypomastigote stage of Trypanosoma cruzi Y infected in monkey LLC-MK2 cells measured after 24 hrs by neubauer chamber method; assay type: functional; conditions: LLC-MK2, in Primates
Summary of the method: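 Y strain trypomastigotes taken from LLC-MK2 culture supernatant and held in RPMI-1640 with 10% FBS. Seeded at 4×10^5 cells/well and treated in triplicate for 24 h at 37 °C, 5% CO2. Motile parasites counted in a Neubauer chamber against untreated wells. IC50 by nonlinear regression from at least seven concentrations. Experiment repeated; SD < 10% of mean required.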

[2] = Cytotoxicity against mouse J774A.1 cells after 24 to 72 hrs by MTT assay; assay type: cell-based, J774.A1; conditions: read-out: MNCC
Summary of the method: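 J774A.1 macrophages in DMEM with 10% heat-inactivated FBS at 37 °C, 5% CO2. Seeded at 1×10^5 cells/well, 24 h preincubation, then compounds at 1–100 µg/mL for 72 h (table footnote: viability at 24 h). MTT 2 h, formazan dissolved in DMSO, absorbance read at 570 nm. Highest non-cytotoxic concentration reported.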

[3] = Selectivity index, ratio of highest non-cytotoxic concentration for mouse J774A.1 cells to CC50 for bloodstream trypomastigote stage of Trypanosoma cruzi Y infected in monkey LLC-MK2 cells; assay type: toxicity, cell-based; conditions: read-out: Selectivity Index
Summary of the method: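 Selectivity index is the highest non-cytotoxic concentration in J774A.1 macrophages divided by the 50% value against Y strain trypomastigotes measured after 24 h.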

[4] = tested on: Trypanosoma cruzi; assay: Antitrypanosomal activity against Trypanosoma cruzi Dm28c epimastigotes measured after 4 to 5 days by neubauer chamber method; assay type: functional
Summary of the method: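 Dm28c epimastigotes in LIT with 10% FBS, 1% hemin and gentamycin at 27 °C. Seeded at 10^6 cells/well and treated in triplicate for 4 days (table footnote: 5 days). Parasites counted in a Neubauer chamber against untreated wells as 100%. IC50 by nonlinear regression from at least five concentrations. Experiment repeated; only values with SD < 10% of mean kept.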

[5] = tested on: Trypanosoma cruzi; assay: Induction of apoptosis in bloodstream trypomastigote stage of Trypanosoma cruzi Y infected in monkey LLC-MK2 cells assessed as late apoptotic cells at 2.2 uM measured after 24 hrs by Annexin-V-FITC/propidium iodide staining based flow cytometric method (reference value: 0.27%); assay type: functional
[6] = tested on: Trypanosoma cruzi; assay: Induction of apoptosis in bloodstream trypomastigote stage of Trypanosoma cruzi Y infected in monkey LLC-MK2 cells assessed as necrotic cells at 4.4 uM measured after 24 hrs by Annexin-V-FITC/propidium iodide staining based flow cytometric method (reference value: 0.014%); assay type: functional
[7] = tested on: Trypanosoma cruzi; assay: Induction of apoptosis in bloodstream trypomastigote stage of Trypanosoma cruzi Y infected in monkey LLC-MK2 cells assessed as late apoptotic cells at 4.4 uM measured after 24 hrs by Annexin-V-FITC/propidium iodide staining based flow cytometric method (reference value: 0.27%); assay type: functional
[8] = tested on: Trypanosoma cruzi; assay: Induction of apoptosis in bloodstream trypomastigote stage of Trypanosoma cruzi Y infected in monkey LLC-MK2 cells assessed as necrotic cells at 2.2 uM measured after 24 hrs by Annexin-V-FITC/propidium iodide staining based flow cytometric method (reference value: 0.014%); assay type: functional
[9] = tested on: Trypanosoma cruzi; assay: Induction of apoptosis in bloodstream trypomastigote stage of Trypanosoma cruzi Y infected in monkey LLC-MK2 cells assessed as early apoptotic cells at 2.2 uM measured after 24 hrs by Annexin-V-FITC/propidium iodide staining based flow cytometric method (reference value: 0.31%); assay type: functional
[10] = tested on: Trypanosoma cruzi; assay: Induction of apoptosis in bloodstream trypomastigote stage of Trypanosoma cruzi Y infected in monkey LLC-MK2 cells assessed as early apoptotic cells at 4.4 uM measured after 24 hrs by Annexin-V-FITC/propidium iodide staining based flow cytometric method (reference value: 0.31%); assay type: functional
[11] = tested on: Trypanosoma cruzi; assay: Potency index, ratio of benznidazole CC50 to compound CC50 for Trypanosoma cruzi Dm28c epimastigotes; assay type: functional
[12] = tested on: Trypanosoma cruzi; assay: Potency index, ratio of benznidazole CC50 to compound CC50 for bloodstream trypomastigote stage of Trypanosoma cruzi Y infected in monkey LLC-MK2 cells; assay type: functional
[13] = biological target: Cruzipain (Trypanosoma cruzi) (UniProt P25779); assay: Inhibition of Trypanosoma cruzi cruzain at 50 uM using Z-phe-Arg-aminomethylcoumarin as substrate pretreated for 10 mins measured for 5 mins by fluorometric method relative to control
Chain of Cruzipain (Trypanosoma cruzi) (P25779 123-467 limits assumed): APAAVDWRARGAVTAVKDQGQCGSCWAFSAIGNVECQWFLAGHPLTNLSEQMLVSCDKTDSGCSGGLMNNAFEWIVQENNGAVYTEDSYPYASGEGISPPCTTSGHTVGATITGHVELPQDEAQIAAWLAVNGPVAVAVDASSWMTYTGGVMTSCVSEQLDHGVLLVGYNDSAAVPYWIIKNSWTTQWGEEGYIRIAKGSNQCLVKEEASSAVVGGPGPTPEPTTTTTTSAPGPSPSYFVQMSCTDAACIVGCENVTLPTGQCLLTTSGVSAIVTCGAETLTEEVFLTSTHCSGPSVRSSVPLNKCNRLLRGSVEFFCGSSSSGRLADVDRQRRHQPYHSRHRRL
Summary of the method: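 Cruzain at 0.5 nM in 0.1 M sodium acetate pH 5.5 with 0.1 mM β-mercaptoethanol and 0.01% Triton X-100. Compound screened at 50 µM after a 10-min preincubation with enzyme, then 2.5 µM Z-FR-AMC added. AMC fluorescence (ex 340/em 440 nm) followed for 5 min. Activity taken from initial rates relative to a DMSO control. Two independent experiments, each in triplicate.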

[14] = tested on: Trypanosoma cruzi; assay: Induction of apoptosis in bloodstream trypomastigote stage of Trypanosoma cruzi Y infected in monkey LLC-MK2 cells assessed as early apoptotic cells at 3.2 uM measured after 24 hrs by Annexin-V-FITC/propidium iodide staining based flow cytometric method (reference value: 0.31%); assay type: functional
[15] = tested on: Trypanosoma cruzi; assay: Induction of apoptosis in bloodstream trypomastigote stage of Trypanosoma cruzi Y infected in monkey LLC-MK2 cells assessed as necrotic cells at 1.6 uM measured after 24 hrs by Annexin-V-FITC/propidium iodide staining based flow cytometric method (reference value: 0.014%); assay type: functional
[16] = tested on: Trypanosoma cruzi; assay: Induction of apoptosis in bloodstream trypomastigote stage of Trypanosoma cruzi Y infected in monkey LLC-MK2 cells assessed as late apoptotic cells at 1.6 uM measured after 24 hrs by Annexin-V-FITC/propidium iodide staining based flow cytometric method (reference value: 0.27%); assay type: functional
[17] = tested on: Trypanosoma cruzi; assay: Induction of apoptosis in bloodstream trypomastigote stage of Trypanosoma cruzi Y infected in monkey LLC-MK2 cells assessed as early apoptotic cells at 1.6 uM measured after 24 hrs by Annexin-V-FITC/propidium iodide staining based flow cytometric method (reference value: 0.31%); assay type: functional
[18] = tested on: Trypanosoma cruzi; assay: Induction of apoptosis in bloodstream trypomastigote stage of Trypanosoma cruzi Y infected in monkey LLC-MK2 cells assessed as necrotic cells at 3.2 uM measured after 24 hrs by Annexin-V-FITC/propidium iodide staining based flow cytometric method (reference value: 0.014%); assay type: functional
[19] = tested on: Trypanosoma cruzi; assay: Induction of apoptosis in bloodstream trypomastigote stage of Trypanosoma cruzi Y infected in monkey LLC-MK2 cells assessed as late apoptotic cells at 3.2 uM measured after 24 hrs by Annexin-V-FITC/propidium iodide staining based flow cytometric method (reference value: 0.27%); assay type: functional
[20] = tested on: Trypanosoma cruzi; assay: Induction of apoptosis in bloodstream trypomastigote stage of Trypanosoma cruzi Y infected in monkey LLC-MK2 cells assessed as necrotic cells at 25 uM measured after 24 hrs by Annexin-V-FITC/propidium iodide staining based flow cytometric method (reference value: 0.014%); assay type: functional
[21] = tested on: Trypanosoma cruzi; assay: Induction of apoptosis in bloodstream trypomastigote stage of Trypanosoma cruzi Y infected in monkey LLC-MK2 cells assessed as necrotic cells at 5 uM measured after 24 hrs by Annexin-V-FITC/propidium iodide staining based flow cytometric method (reference value: 0.014%); assay type: functional

| SMILES | CC50 [1] [µM] | MNTC [2] [µM] | selectivity ratio [3] | CC50 [4] [µM] | further results |
| --- | --- | --- | --- | --- | --- |
| CNC(=S)N/N=C(\C)c1ccccn1 | 8.8 | 22 | 2.5 | – | – |
| C/C(=N\N=c1/scc(-c2ccc3ccccc3c2)n1-c1ccccc1)c1ccccn1 | 6.1 | 51 | 8 | 1.9 | – |
| C/C(=N\N=c1/scc(-c2ccc([N+](=O)[O-])cc2)n1-c1ccccc1)c1ccccn1 | 3.1 | 23 | 7 | 87.4 | – |
| C/C(=N\N=c1/scc(-c2ccc([N+](=O)[O-])cc2)n1C)c1ccccn1 | 7 | 36 | 5 | 13.7 | – |
| C/C(=N\N=c1/scc(-c2ccc(Br)cc2)n1C)c1ccccn1 | 2.2 | 33 | 15 | 3.2 | Activity [5]: 4%; Activity [6]: 3.15%; Activity [7]: 4.7%; Activity [8]: 3%; Activity [9]: 38%; Activity [10]: 35%; Ratio [11]: 15 |
| C/C(=N\N=c1/scc(-c2ccc(Cl)c(Cl)c2)n1C)c1ccccn1 | 2.3 | 11 | 5 | 6.9 | Ratio [12]: 3; Ratio [11]: 7 |
| C/C(=N\N=c1/sc(C)c(-c2ccccc2)n1C)c1ccccn1 | 2.7 | 97 | 36 | 6.2 | inhibition [13]: 73% |
| C/C(=N\N=c1/scc(-c2cccc([N+](=O)[O-])c2)n1C)c1ccccn1 | 2.4 | 82 | 34 | 7.8 | Ratio [12]: 3 |
| C/C(=N\N=c1/scc(-c2ccc(Cl)cc2)n1-c1ccccc1)c1ccccn1 | 2 | 13 | 7 | 9.1 | – |
| C/C(=N\N=c1/scc(-c2ccc(Br)cc2)n1-c1ccccc1)c1ccccn1 | 1.8 | 10 | 6 | 6.3 | – |
| C/C(=N\N=c1/scc(-c2ccc(-c3ccccc3)cc2)n1-c1ccccc1)c1ccccn1 | 2 | 7 | 4 | 47.3 | – |
| C/C(=N\N=c1/sc(C)c(-c2ccc(Br)cc2)n1C)c1ccccn1 | 3.4 | 68 | 20 | 2.9 | – |
| C/C(=N\N=c1/scc(-c2ccc(-c3ccccc3)cc2)n1C)c1ccccn1 | 2.2 | 6 | 3 | 66.6 | – |
| C/C(=N\N=c1/scc(-c2ccc(Cl)c(Cl)c2)n1-c1ccccc1)c1ccccn1 | 1.9 | 8 | 4 | 13.9 | – |
| COc1ccc(-c2cs/c(=N\N=C(/C)c3ccccn3)n2C)cc1 | 4.6 | 20 | 4 | 4.5 | – |
| C/C(=N\N=c1/scc(-c2ccc(Cl)cc2Cl)n1-c1ccccc1)c1ccccn1 | 1.6 | 81 | 50 to 51 | 2.7 | Ratio [12]: 4 - 5; Activity [14]: 39.4%; Activity [15]: 2.9%; Activity [16]: 4%; Activity [17]: 39.5%; Activity [18]: 3.2%; Activity [19]: 4.3%; Ratio [11]: 18 |
| C/C(=N\N=c1/scc(-c2ccccc2)n1-c1ccccc1)c1ccccn1 | 6.3 | 51 | 8 | 93.4 | – |
| C/C(=N\N=c1/scc(-c2cccc([N+](=O)[O-])c2)n1-c1ccccc1)c1ccccn1 | 1.9 | 10 | 5 | 11 | – |
| C/C(=N\N=c1/scc(-c2ccc3ccccc3c2)n1C)c1ccccn1 | 3 | 30 | 10 | 8.2 | – |
| C/C(=N\N=c1/scc(-c2ccccc2)n1C)c1ccccn1 | 4 | 4 | 1 | 56 | inhibition [13]: 70% |
| C/C(=N\N=c1/scc(-c2ccc(F)cc2)n1C)c1ccccn1 | 5.6 | 12 | 2 | 8.5 | – |
| C/C(=N\N=c1/scc(-c2ccc(F)cc2)n1-c1ccccc1)c1ccccn1 | 3.9 | 35 | 9 | 3.1 | inhibition [13]: 58% |
| C/C(=N\N=c1/sc(C)c(-c2ccccc2)n1-c1ccccc1)c1ccccn1 | 2.3 | 43 | 19 | 15.5 | – |
| C/C(=N\N=c1/scc(-c2ccc(Cl)cc2Cl)n1C)c1ccccn1 | 13 | 14 | 1 | 31.6 | – |
| C/C(=N\N=c1/sc(C)c(-c2ccc(Br)cc2)n1-c1ccccc1)c1ccccn1 | 3.1 | 30 | 10 | 17.1 | – |
| C/C(=N\N=c1/scc(-c2ccc(Cl)cc2)n1C)c1ccccn1 | 4.5 | 20 | 4 | – | – |
| O=C(Cn1ccnc1[N+](=O)[O-])NCc1ccccc1 [BENZNIDAZOLE] | 6.2 | 44.7 | 7.2 | 48.8 | Activity [20]: 56.4%; Activity [21]: 4.2% |
